Results collected from several papers.
Lines come from different studies, so protocols differ.

Compound	test system	setting	AUC
CC(C)(C)OC[C@@H]1C(=O)NCCN1C(=O)C[C@H](N)Cc1cc(F)c(F)cc1F	male human, plasma	oral, 5 mg, multiple doses, steady state	91.4 ng·h/mL
C[C@@H](c1ccc2nccn2c1)n1nnc2ncc(-c3cnn(C)c3)nc21	human, plasma	oral, 600 mg	12800 ng·h/mL
Cc1ccc(C(=O)N(CCCN)[C@@H](c2oc3cc(Cl)ccc3c(=O)c2Cc2ccccc2)C(C)C)cc1	human, plasma	intravenous, 2 mg/m², single dose, patients, infusion	2520 ng·h/mL
CS(=O)(=O)CCC#N	human, plasma	oral, 300 mg, multiple doses, once daily	260000 ng·h/mL
NS(=O)(=O)NCCNc1nonc1C(=NO)Nc1ccc(F)c(Br)c1	human, plasma	oral, 600 mg, multiple doses, twice daily, steady state, patients	22.9 µM·h
CS(=O)(=O)CCNCc1ccc(-c2ccc3ncnc(Nc4ccc(OCc5cccc(F)c5)c(Cl)c4)c3c2)o1	human, serum	oral, 1250 mg, single dose	9070 ng·h/mL
Cn1c(=O)oc2ccc(-c3ccc(C[C@@H](C#N)NC(=O)[C@@H]4CNCCCO4)cc3)cc21	male human, plasma	oral, 65 mg, single dose, healthy volunteers	24.7 µM·h
COc1ccc(Oc2cc(N(C)CCOc3ccc(CC4SC(=O)NC4=O)cc3)ncn2)cc1 (stereo not shown)	male human, plasma	oral, 0.5 mg, multiple doses, once daily, steady state	333 ng·h/mL
COc1cc(C(=O)NC2CCN(C)CC2)c(F)cc1Nc1ncc(C(F)(F)F)c(Oc2cccc3c2C(=O)N(C)C3)n1	human, plasma	oral, 200 mg, multiple doses, once daily, steady state, patients	43.7 µM·h
COc1cc(C(=O)NC2CCN(C)CC2)c(F)cc1Nc1ncc(C(F)(F)F)c(Oc2cccc3c2C(=O)N(C)C3)n1	human, plasma	oral, 100 mg, multiple doses, once daily, steady state, patients	16.3 µM·h
